Screens from PubChem BioAssay.
An excerpt weighted towards active compounds, which were near 3.1% of everything screened.
T cruzi inh: blocks replication of Trypanosoma cruzi; inhibition, % (concentration not given with the values); AID 1885; T. cruzi beta-gal in NIH3T3, luminescence, 90 h; 1.4% of 300,000 active;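 active = mean inhibition across valid replicates above about 55%, limit read from the data; inconclusive = mean below that limit but half or more replicates reach it; inactive = mean below it, under half of replicates reach it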;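 also: signal also drops with host cell toxicity which is not excluded here; 0% = plate median of DMSO wells and 100% = zero luminescence signal; higher percent means less beta-gal luminescence so fewer parasites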
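Test system: β-gal T. cruzi (Tulahuen C4) inside NIH/3T3 cells / Quantity: 5,000 cells/well / Measured by: luminescence from GalScreen with 0.05% NP40, read after 60 min / Medium: DMEM plus 2% FBS / Measure: parasite load inhibition, % / Reagent: Tulahuen C4 trypomastigotes, 5000/well / Schedule: co-culture of at least 90 h after 3 h attachment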
CSC inhib: cancer stem cell inhibition; cancer stem cell-like cells viability, luminescence; inhibition, % at 7.5 µM; 1.1% of 300,000 active; AID 2717; in the data active = inhibition above about 75%; inconclusive = no clear call, values can overlap the other calls; tested in HMLE shEcad cells
HIF activator: HIF pathway transcriptional activation | U2OS HRE-luciferase reporter, luminescence; normalized: DMSO 0%, desferrioxamine 100% | activation, % at 7.5 µM (by protocol) | 0.32% of 300,000 active | AID 1910;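 active = mean activation of at least 10% of the iron chelator positive control signal, with at least half of replicates also reaching 10%; inconclusive = mean and replicate majority disagree about reaching 10%; inactive = mean and most replicates under 10%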
Beta apoptosis: beta cell apoptosis inhibition; INS-1E cytokine-induced death, ATP luminescence, 48 h; percent of positive-control rescue, neutral wells zero; protection from apoptosis, % (test concentration not listed); 0.8% of 300,000 active; AID 435005;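 active = Every replicate reaches about 75%, or at least half do and their mean reaches it too, limit read from the data; inconclusive = At least half of replicates reach the limit but their mean does not; inactive = Under half of replicates reach the limit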;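 also: 0% = cytokine-treated negative control wells and 100% = positive control rescue; higher means more ATP so stronger rescue from cytokine killing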
PolyA inh: yeast polyadenylation inhibition | S. cerevisiae SKY197-pL101 polyadenylation reporter, beta-gal luminescence; efflux-impaired pdr1/pdr3 knockout yeast; score 100 = 6 SD above DMSO | activity score, % at 12 µM | 0.02% of 300,000 active | AID 1875;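 active = lowest replicate activity score at least 50, where 100 means six control SD above control mean; inconclusive = lowest score under 50 but half or more replicates reach 50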;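 also: yeast exposed to compound for 9 h at 30 °C; higher score means more reporter readthrough which indicates perturbed polyadenylation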
Calb FLC: C. albicans growth modulation with fluconazole; C. albicans CaCi-2 + fluconazole, Alamar Blue growth, 48 h; growth inhibition, % (concentration not given with the values); 0.57% of 300,000 active; AID 1979;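 active = growth inhibition above about 58% in most replicates, limit read from the data, passing the limit was not always enough; inconclusive = exactly half the replicates above a set limit; inactive = most replicates below a set limit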;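 also: all wells also contain fluconazole at 8 µg/ml as a sub-toxic cotreatment; 0% = median of DMSO wells and 100% = median of geldanamycin control wells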
Starred values were filed as active, the others as inactive; ? = inconclusive; nt = no result shown.

SMILES	T cruzi inh	CSC inhib	HIF activator	Beta apoptosis	PolyA inh	Calb FLC
COc1ccc(-c2csc(N3CCN(c4cc(C)nc5ccccc45)CC3)n2)cc1OC	27	95*	-1	-2	-1	31
O=C(c1ccccc1)c1c2c(cc3sc4ccccc4[n+]13)-c1cccc3cccc-2c13	nt	64	nt	98*	nt	nt
C=CCN(CC=C)c1cnn(-c2nc3ccccc3[nH]2)c(=O)c1Cl	29	8	1	8	5	-1
CCNCCC(=O)N1c2ccccc2Sc2ccc(C(F)(F)F)cc21	16	-11	-2	2	5	-15
CC1C(=O)N2CCCc3cc(S(=O)(=O)NCc4ccccc4Cl)cc1c32 (stereo unspecified)	24	-21	0	-4	2	-21
Cc1ccc(Cn2ncc3c(N4CCN(c5ccccc5C)CC4)ncnc32)cc1	59*	48	0	2	-21	10
COc1ccc(-c2ccc([C@H]3[C@@H]4C=CCC[C@@]4(C)C(=O)N3Cc3ccccc3)c(F)c2)cc1	52	54	-1	85*	-4	-13
COc1ccc(NC(=O)c2ccco2)cc1NC(=O)c1ccco1	-1	-1	0	5	-8	-7
COc1ccc(C(=O)N2CCN(c3ccccn3)CC2)cc1[N+](=O)[O-]	-9	-1	1	-2	4	-13
Cn1c(CCNC(=O)c2ccco2)nc2cc(NC(=O)C3CCCCC3)ccc21	4	-10	176*	-1	6	-3
C=CCn1c(O)c(N=NC(=S)Nc2ccc(OC)c(Cl)c2)c2ccccc21	57*	44	0	57	12	45
CCCC1C(c2ccco2)NC(c2ccco2)CC1(C)O (stereo unspecified)	8	2	0	-1	-5	89*
Cn1cccc1/C=N/NC(=O)Cc1cccs1	-3	3	1	105*	12	-2
O=c1c2ccccc2sn1-c1ccc(F)cc1	nt	22	nt	6	nt	nt
COc1ccccc1NS(=O)(=O)c1ccc(Cl)c(NC(=O)C(C)N2C(=O)c3ccccc3C2=O)c1 (stereo unspecified)	-1	-7	0	5	-4	10
CN(C)CCN(C(=O)CCc1ccccc1)c1nc2c(F)cc(F)cc2s1	52	0	0	-8	21	-2
Cc1ccc(NC(=O)CN2C(=O)S/C(=C\c3ccccn3)C2=O)cc1	-8	-6	0	-1	-37	2
Cc1cccc2cc(CN(Cc3cccnc3)C(=O)c3ccccc3F)c(Cl)nc12	61*	-5	0	-2	6	6
CC(C)(C)OC(=O)NCc1ccc(NC(=O)c2nc[nH]c2C(=O)NCCCCNC(=O)c2[nH]cnc2C(=O)Nc2ccc(CNC(=O)OC(C)(C)C)cc2)cc1	nt	120*	nt	71	nt	nt
O=C(NCCCN1CCCC1)c1ccc(CS(=O)(=O)c2ccc(Cl)cc2)o1	-15	-8	0	4	32	2
CCC(C)(C)c1ccc(Oc2cccc(C(=O)O)c2)cc1	12	19	1	-2	-9	20
CN1/C(=C/C(=S)NC(=O)C2CCC2)C(C)(C)c2ccccc21	6	8	0	59	-4	-5
Cc1ccc(-n2c(-c3ccccc3)c[n+]3c2CCc2ccccc2-3)c(C)c1	nt	28	nt	130*	nt	102*
NC(=O)C1CCN(C(=O)Nc2csc3ccccc23)CC1	-11	1	0	-2	6	3
O=C(Nc1cc(S(=O)(=O)Nc2ccc(Cl)cc2)ccc1N1CCCCC1)c1ccc(F)cc1Cl	35	77*	0	9	-2	17
SMILES	T cruzi inh	CSC inhib	HIF activator	Beta apoptosis	PolyA inh	Calb FLC
CCNc1nc(N)nc(-c2cc(Cl)ccc2O)n1	-21	24	5	-14	-35	80*
COc1ccc2c(CC(=O)Nc3ncc(C)s3)coc2c1	-16	52	2	40	2	-1
C=CC[C@H](CC(=O)N(CCO)Cc1ccccc1)C(=O)NC[C@@H](OC(=O)[C@@H](CC=C)Cc1ccc(F)cc1)c1ccccc1	nt	nt	nt	2	nt	nt
CCCCNc1c(-c2ccc(OC)c(SC(C)CC)c2)nc2ccc(C)cn12 (stereo unspecified)	nt	100*	nt	120*	nt	nt
OCCCn1c(CCNc2nc(-c3ccc(Cl)cc3)cs2)nc2cc(C(F)(F)F)ccc21	-8	78*	0	1	-13	7
CC(C)C(=O)NC(c1ccco1)c1ccc2cccnc2c1O (stereo unspecified)	50	-7	22*	117*	10	98*
